Consider 33 compounds from ChEMBL document CHEMBL2417499, “Structure-activity relationship studies of Niemann-Pick type C1-like 1 (NPC1L1) ligands identified by screening assay monitoring pharmacological chaperone effect” (Bioorg Med Chem, 2013).

In data set [1] the test system is HEK293. In words: Binding affinity to human GFP-tagged NPC1L1 L1072T/L1168I mutant expressed in HEK293 cells assessed as localization to endoplasmic reticulum and plasma membrane at 10 uM after 24 hrs by fluorescence microscopic analysis. It is filed as cell-based. In outline:
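HEK293 cells stably expressing NPC1L1-GFP mutant from a CMV promoter, kept under G418 (0.4 mg/mL). Seeded at 6,000 cells/well on poly-lysine-coated glass in DMEM with 1% FBS. Dosed next day in 0.1% DMSO final for 24 h, then fixed in 3.7% formaldehyde and imaged at ×100. Each cell in 25 images scored ER 0 to PM 1; mean reported as % plasma membrane localization.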

Data set [2] is described as follows: Binding affinity to human GFP-tagged NPC1L1 L1072T/L1168I mutant expressed in HEK293 cells assessed as localization to endoplasmic reticulum and plasma membrane after 24 hrs by fluorescence microscopic analysis. The data set is classed as cell-based. The procedure, abridged:
(§1)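 HEK293 cells stably expressing the GFP-tagged construct (G418 0.4 mg/mL) were seeded at 6,000 cells/well in DMEM with 1% FBS on poly-lysine-coated glass. On day 2 they were treated for 24 h, final DMSO 0.1%. Cells were fixed in 3.7% formaldehyde and imaged at ×100. Across 25 images, cells were scored ER 0 to PM 1 and averaged as % plasma membrane localization. EC50 was taken from this score.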

Data set [3] can be described thus: Binding affinity to human GFP-tagged NTD-deleted NPC1L1 L1072T/L1168I mutant expressed in HEK293 cells assessed as localization to plasma membrane after 24 hrs by fluorescence microscopic analysis. The data set is classed as cell-based. The procedure, abridged:
as §1

In data set [4] the target is T1, NPC intracellular cholesterol transporter 1 (Homo sapiens) (UniProt O15118).
T1 sequence (whole entry): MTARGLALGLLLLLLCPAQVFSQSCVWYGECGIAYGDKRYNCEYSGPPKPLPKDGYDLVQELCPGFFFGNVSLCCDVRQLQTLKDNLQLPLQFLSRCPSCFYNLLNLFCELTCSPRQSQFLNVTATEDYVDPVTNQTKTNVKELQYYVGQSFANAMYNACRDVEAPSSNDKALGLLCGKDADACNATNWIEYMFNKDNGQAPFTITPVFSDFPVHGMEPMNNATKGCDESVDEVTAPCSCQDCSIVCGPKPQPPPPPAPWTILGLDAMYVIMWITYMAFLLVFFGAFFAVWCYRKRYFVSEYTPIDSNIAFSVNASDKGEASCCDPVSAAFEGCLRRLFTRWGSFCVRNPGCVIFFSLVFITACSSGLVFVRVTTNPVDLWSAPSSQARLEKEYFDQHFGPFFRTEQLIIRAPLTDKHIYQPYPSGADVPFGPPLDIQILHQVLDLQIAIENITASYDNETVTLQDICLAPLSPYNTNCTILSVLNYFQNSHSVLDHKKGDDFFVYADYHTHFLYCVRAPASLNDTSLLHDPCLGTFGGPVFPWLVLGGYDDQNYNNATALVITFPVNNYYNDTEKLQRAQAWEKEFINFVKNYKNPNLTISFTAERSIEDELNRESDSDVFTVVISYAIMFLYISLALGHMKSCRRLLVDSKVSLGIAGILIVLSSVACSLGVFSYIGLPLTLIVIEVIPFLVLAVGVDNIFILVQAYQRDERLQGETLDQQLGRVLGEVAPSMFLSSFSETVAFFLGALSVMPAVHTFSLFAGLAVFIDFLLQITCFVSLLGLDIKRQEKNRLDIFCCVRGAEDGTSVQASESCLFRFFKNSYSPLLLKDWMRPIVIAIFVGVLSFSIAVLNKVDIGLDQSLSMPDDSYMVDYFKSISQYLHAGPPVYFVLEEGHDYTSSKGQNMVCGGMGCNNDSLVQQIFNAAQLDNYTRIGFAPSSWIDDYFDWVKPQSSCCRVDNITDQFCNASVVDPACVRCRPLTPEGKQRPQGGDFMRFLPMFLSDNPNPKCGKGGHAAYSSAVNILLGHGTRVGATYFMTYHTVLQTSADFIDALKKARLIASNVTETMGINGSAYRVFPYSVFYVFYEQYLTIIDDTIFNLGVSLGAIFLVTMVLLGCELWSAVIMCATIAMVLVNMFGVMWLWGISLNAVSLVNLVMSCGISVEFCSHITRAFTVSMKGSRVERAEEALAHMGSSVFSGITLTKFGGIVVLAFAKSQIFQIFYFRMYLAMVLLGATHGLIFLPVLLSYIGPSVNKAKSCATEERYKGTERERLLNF
In words: Binding affinity to NPC1 (unknown origin).

Data set [5] relates to HEK293. Kind of data set: Binding affinity to human GFP-tagged NPC1L1 L1072T/L1168I mutant expressed in HEK293 cells assessed as protein stabilization after 24 hrs by fluorescence assay. The data set is classed as cell-based. In outline: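 Stable HEK293 lines were grown to 70% confluency in phenol red-free medium in 12-well plates and exposed to vehicle or compound for 24 h. Supernatant GFP fluorescence was read and normalized to BCA total protein, n = 3.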

Data set [6] concerns HEK293. Kind of data set: Cytotoxicity against HEK293 cells transfected with human GFP-tagged NPC1L1 L1072T/L1168I mutant. The data set is classed as cell-based.

Calls of active or inactive are those of the source. The rule behind the calls is not given here. Bounds are passed on as bounds.

For `C[C@]12CC[C@H](O)CC1=CC[C@@H]1[C@@H]2CC[C@]2(C)C(=O)CC[C@@H]12`, the result in the data set on HEK293 [1] was inactive.

As to `C[C@H](CCC(=O)N(C)C)[C@H]1CC[C@H]2[C@@H]3CC=C4C[C@@H](O)CC[C@]4(C)[C@H]3CC[C@]12C`, the EC50 in data set [2] (read-out: EC50) is 0.8 µM.

On to `CCCN(CCC)C(=O)O[C@H]1CC[C@@]2(C)C(=CC[C@H]3[C@@H]4CC[C@H]([C@H](C)CCC(=O)N(C)C)[C@@]4(C)CC[C@@H]32)C1`, for which the EC50 in data set [3] was 8 µM; in data set [2] (read-out: EC50) it was 3 µM.

Turning to `C[C@H](CCC(=O)N(C)C)[C@H]1CC[C@H]2[C@@H]3CC=C4C[C@@H](OC(=O)N5CCOCC5)CC[C@]4(C)[C@H]3CC[C@]12C`, the concentration for a half-maximal effect (EC50) in data set [3] was found to be 6.2 µM; in data set [2] (read-out: EC50), 2.3 µM.

For `CC(C)CCC[C@@H](C)[C@H]1CC[C@H]2[C@@H]3C(=O)C=C4C[C@@H](O)CC[C@]4(C)[C@H]3CC[C@]12C` [7-OXOCHOLESTEROL], the half-maximal effective concentration (EC50) in data set [2] (read-out: EC50) amounted to 9.7 µM.

As for `C[C@H](CCC(C)(C)O)[C@H]1CC[C@H]2[C@@H]3CC=C4C[C@@H](O)CC[C@]4(C)[C@H]3CC[C@]12C`, the EC50 in data set [2] (read-out: EC50) is greater than 10 µM.

As to `C[C@H](CCCC(C)(C)O)[C@H]1CC[C@H]2[C@@H]3CC=C4C[C@@H](O)CC[C@]4(C)[C@H]3CC[C@]12C`, the outcome in data set [4] was Active. In addition, the 50% effective concentration (EC50) in data set [2] (read-out: EC50) turned out to be 2.3 µM.

On to `CC(C)CCC[C@@H](C)[C@H]1CC[C@H]2[C@@H]3C[C@@H](O)[C@H]4C[C@@H](O)CC[C@]4(C)[C@H]3CC[C@]12C`, for which the EC50 in data set [2] (read-out: EC50) is 9.7 µM.

With `CC(C)CCC[C@@H](C)[C@H]1CC[C@H]2[C@@H]3C[C@@H](O)[C@H]4C[C@@H](OC(=O)N(CCO)CCO)CC[C@]4(C)[C@H]3CC[C@]12C`, in data set [2] (read-out: EC50), the EC50 was determined as 2 µM.

As for `C[C@H](CCC(=O)N(C)C)[C@H]1CC[C@H]2[C@@H]3CC=C4C[C@@H](OC(=O)N(C)C)CC[C@]4(C)[C@H]3CC[C@]12C`, the EC50 in data set [3] was 4.7 µM; in data set [2] (read-out: EC50), 1.1 µM.

As to `CC(C)CCC[C@@H](C)[C@H]1CC[C@H]2[C@@H]3CC(=O)[C@H]4C[C@@H](O)CC[C@]4(C)[C@H]3CC[C@]12C` [5alpha-CHOLESTAN-3beta-OL-6-ONE], the EC50 in data set [2] (read-out: EC50) worked out at 2.8 µM.

As for `CC(C)CCC[C@@H](C)[C@H]1CC[C@H]2[C@@H]3CC=C4C[C@@H](O)CC[C@]4(CO)[C@H]3CC[C@]12C`, the result with HEK293 [5] and in the data set with HEK293 [1] was inactive.

In the case of `C[C@H](CCC(=O)N(C)C)[C@H]1CC[C@H]2[C@@H]3CC=C4C[C@@H](OC(N)=O)CC[C@]4(C)[C@H]3CC[C@]12C`, the half-maximal effective concentration (EC50) in data set [3] is greater than 10 µM; in data set [2] (read-out: EC50) it was 8.5 µM.

On to `CCN(CC)C(=O)CC[C@@H](C)[C@H]1CC[C@H]2[C@@H]3CC=C4C[C@@H](O)CC[C@]4(C)[C@H]3CC[C@]12C`, for which the Activity entry in the data set on HEK293 [6] is “Toxic”.

`C[C@H](CCC(=O)O)[C@H]1CC[C@H]2[C@@H]3CC=C4C[C@@H](O)CC[C@]4(C)[C@H]3CC[C@]12C`: the EC50 in data set [2] (read-out: EC50) is greater than 10 µM.

In the case of `CC(C)CCC[C@@H](C)[C@H]1CC[C@H]2[C@@H]3C[C@@H](O)[C@@]4(O)C[C@@H](OC(=O)N(CCO)CCO)CC[C@]4(C)[C@H]3CC[C@]12C`, in data set [2] (read-out: EC50), the EC50 amounted to 8.1 µM.

Consider `C[C@H](CCC(=O)N(C)C)[C@H]1CC[C@H]2[C@@H]3CC=C4C[C@@H](OC(=O)N5CCN(C)CC5)CC[C@]4(C)[C@H]3CC[C@]12C`, for which the concentration giving a half-maximal response (EC50) in data set [3] was greater than 10 µM; in data set [2] (read-out: EC50), 2.9 µM.

Regarding `CC(C)CCC[C@](C)(O)[C@H]1CC[C@H]2[C@@H]3CC=C4C[C@@H](O)CC[C@]4(C)[C@H]3CC[C@@]21C`, the result with HEK293 [1] was inactive.

Take `CC(C)CCC[C@@H](C)[C@H]1CC[C@H]2[C@@H]3CC(=O)[C@H]4C[C@@H](OC(=O)N(CCO)CCO)CC[C@]4(C)[C@H]3CC[C@]12C`: the concentration giving a half-maximal response (EC50) in data set [2] (read-out: EC50) was determined as 3.8 µM.

As for `CCN(CC)C(=O)O[C@H]1CC[C@@]2(C)C(=CC[C@H]3[C@@H]4CC[C@H]([C@H](C)CCC(=O)N(C)C)[C@@]4(C)CC[C@@H]32)C1`, the results for the half-maximal effective concentration (EC50) in data set [3] and in data set [2] (read-out: EC50) were 4.2 µM and 1.8 µM, respectively.

In the case of `CC(C)CCC[C@@H](C)[C@H]1CC[C@H]2[C@@H]3C[C@H](O)[C@H]4C[C@@H](O)CC[C@]4(C)[C@H]3CC[C@]12C`, the EC50 in data set [2] (read-out: EC50) stood at 8.5 µM.

As for `CC(C)CCC[C@@H](C)[C@H]1CC[C@H]2[C@@H]3[C@@H](O)C=C4C[C@@H](O)CC[C@]4(C)[C@H]3CC[C@]12C`, the half-maximal effective concentration (EC50) in data set [2] (read-out: EC50) was 10 µM.

As for `CC(C)CCC[C@@H](C)[C@H]1CC[C@H]2[C@@H]3CC=C4C[C@@H](OC(=O)N(CCO)CCO)CC[C@]4(C)[C@H]3CC[C@]12C`, in data set [2], the EC50 result is given as “Not Active”.

Turning to `CNC(=O)CC[C@@H](C)[C@H]1CC[C@H]2[C@@H]3CC=C4C[C@@H](O)CC[C@]4(C)[C@H]3CC[C@]12C`, the EC50 in data set [2] (read-out: EC50) was greater than 10 µM.

For the compound `C[C@H](CCC(N)=O)[C@H]1CC[C@H]2[C@@H]3CC=C4C[C@@H](O)CC[C@]4(C)[C@H]3CC[C@]12C`, the half-maximal effective concentration (EC50) in data set [2] (read-out: EC50) is greater than 10 µM.

For the compound `CCCCN(CCCC)C(=O)CC[C@@H](C)[C@H]1CC[C@H]2[C@@H]3CC=C4C[C@@H](O)CC[C@]4(C)[C@H]3CC[C@]12C`, in data set [2] (read-out: EC50), the EC50 was greater than 3 µM.

On to `CC(C)CCC[C@@H](C)[C@H]1CC[C@H]2[C@@H]3CC=C4C[C@@H](O)CC[C@]4(C)[C@H]3CC[C@]12C`, for which, in the data set with HEK293 [1], the outcome was inactive.

On to `CC(C)CCC[C@@H](C)[C@H]1CC[C@H]2[C@@H]3C(=O)C=C4C[C@@H](OC(=O)N(CCO)CCO)CC[C@]4(C)[C@H]3CC[C@]12C`, for which the concentration for a half-maximal effect (EC50) in data set [2] (read-out: EC50) came out at 3.8 µM.

Consider `CC(C)CCC[C@@H](C)[C@H]1CC[C@H]2[C@@H]3[C@@H](O)C=C4C[C@@H](OC(=O)N(CCO)CCO)CC[C@]4(C)[C@H]3CC[C@]12C`, for which the concentration for a half-maximal effect (EC50) in data set [2] (read-out: EC50) is 2 µM.

Turning to `C[C@H](CCCO)[C@H]1CC[C@H]2[C@@H]3CC=C4C[C@@H](O)CC[C@]4(C)[C@H]3CC[C@]12C`, in data set [2], the EC50 result is recorded as “Not Active”.

On to `CC(C)CC[C@H](O)[C@@H](C)[C@H]1CC[C@H]2[C@@H]3CC=C4C[C@@H](O)CC[C@]4(C)[C@H]3CC[C@]12C`, for which, in data set [4], the outcome was Active. The outcome in the data set on HEK293 [1] was inactive.

Consider `CC(C)CCC[C@@H](C)[C@H]1CC[C@H]2[C@@H]3C[C@H](O)[C@H]4C[C@@H](OC(=O)N(CCO)CCO)CC[C@]4(C)[C@H]3CC[C@]12C`, for which the concentration for a half-maximal effect (EC50) in data set [2] (read-out: EC50) is 1.1 µM.

For `CC(C)CC[C@@H](O)[C@@H](C)[C@H]1CC[C@H]2[C@@H]3CC=C4C[C@@H](O)CC[C@]4(C)[C@H]3CC[C@]12C`, in the data set on HEK293 [1], the outcome was inactive.

One may read the EC50 as the concentration at which the effect is half-maximal.
